ChEMBL document CHEMBL1921709, “Synthesis and activity of new macrolones: conjugates between 6(7)-(2'-aminoethyl)-amino-1-cyclopropyl-3-carboxylic acid (2'-hydroxyethyl) amides and 4″-propenoyl-azithromycin” (2011)
Values after ≈ are worked out from the molar mass of the structure shown.

What was measured:
Assay type in all cases: functional
[1] = system: Staphylococcus aureus; experiment: Antibacterial activity against efflux-mediated macrolide-resistant Staphylococcus aureus PK1 by broth microdilution method
How it was run: (§1)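 Standard CLSI broth microdilution MIC test with automated double dilutions of compound. Bacteria were pre-grown on appropriate agar plates.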

[2] = system: Staphylococcus aureus; experiment: Antibacterial activity against constitutive macrolide, lincosamide, streptogramin-resistant Staphylococcus aureus PK2 by broth microdilution method; how it was run: as §1
[3] = system: Streptococcus pneumoniae; experiment: Antibacterial activity against constitutive macrolide, lincosamide, streptogramin-resistant Streptococcus pneumoniae 58 spain by broth microdilution method
How it was run: (§2)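 CLSI broth microdilution MIC with automated double dilutions of compound. The medium was supplemented with 5% horse serum in place of lysed blood. Bacteria were pre-grown on appropriate agar plates.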

[4] = system: Staphylococcus aureus; experiment: Antibacterial activity against inducible macrolide, lincosamide and streptogramin B-resistant Staphylococcus aureus 90256/97 by broth microdilution method; how it was run: as §1
[5] = system: Moraxella catarrhalis; experiment: Antibacterial activity against Moraxella catarrhalis ATCC 23246 by broth microdilution method
How it was run: (§3)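 Broth microdilution following CLSI guidelines, using two-fold serial dilutions of compound. Bacteria were first grown on appropriate agar plates. Read-out is growth inhibition, reported as MIC.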

[6] = system: Streptococcus pneumoniae; experiment: Antibacterial activity against inducible macrolide-resistant, constitutive lincosamide and streptogramin-resistant Streptococcus pneumoniae 134 GR M by broth microdilution method; how it was run: as §2
[7] = system: Haemophilus influenzae; experiment: Antibacterial activity against Haemophilus influenzae ATCC 49247 by broth microdilution method; how it was run: as §3
[8] = system: Streptococcus pyogenes; experiment: Antibacterial activity against erythromycin-sensitive Streptococcus pyogenes 3565 by broth microdilution method
How it was run: (§4)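 Broth microdilution following CLSI guidelines, except that 5% horse serum replaced lysed blood in the Streptococcus medium. Two-fold serial dilutions of compound were used. Bacteria were first grown on appropriate agar plates. Read-out is growth inhibition, reported as MIC.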

[9] = system: Streptococcus pneumoniae; experiment: Antibacterial activity against erythromycin-sensitive Streptococcus pneumoniae SP 030 by broth microdilution method; how it was run: as §4
[10] = system: Streptococcus pyogenes; experiment: Antibacterial activity against constitutive macrolide, lincosamide, streptogramin-resistant Streptococcus pyogenes 166 GR-Micro by broth microdilution method; how it was run: as §2
[11] = system: Streptococcus pyogenes; experiment: Antibacterial activity against inducible macrolide-lincosamide-streptogramin B resistant Streptococcus pyogenes Finland 11 by broth microdilution method; how it was run: as §2
[12] = system: Staphylococcus aureus; experiment: Antibacterial activity against erythromycin-sensitive Staphylococcus aureus ATCC 13709 by broth microdilution method; how it was run: as §3
[13] = system: Streptococcus pneumoniae; experiment: Antibacterial activity against efflux-mediated macrolide-resistant Streptococcus pneumoniae Ci137 by broth microdilution method; how it was run: as §2
[14] = system: Streptococcus pyogenes; experiment: Antibacterial activity against efflux-mediated macrolide-resistant Streptococcus pyogenes Finland 2 by broth microdilution method; how it was run: as §2

SMILES | MIC [1] [µg/mL] | MIC [2] [µg/mL] | MIC [3] [µg/mL] | MIC [4] [µg/mL] | MIC [5] [µg/mL] | MIC [6] [µg/mL] | MIC [7] [µg/mL] | MIC [8] [µg/mL] | MIC [9] [µg/mL] | MIC [10] [µg/mL] | MIC [11] [µg/mL] | MIC [12] [µg/mL] | MIC [13] [µg/mL] | MIC [14] [µg/mL]
CC[C@H]1OC(=O)[C@H](C)[C@@H](O[C@H]2C[C@@](C)(OC)[C@@H](OC(=O)CCN(C)CCNc3cc4c(cc3F)c(=O)c(C(=O)NCCO)cn4C3CC3)[C@H](C)O2)[C@H](C)[C@@H](O[C@@H]2O[C@H](C)C[C@H](N(C)C)[C@H]2O)[C@](C)(O)C[C@@H](C)CN(C)[C@H](C)[C@@H](O)[C@]1(C)O | > 64 | > 64 | > 64 | > 64 | 8 (≈ 6.86 µM) | 16 (≈ 13.7 µM) | 16 (≈ 13.7 µM) | 0.5 (≈ 0.429 µM) | ≤ 0.125 | > 64 | 16 (≈ 13.7 µM) | 16 (≈ 13.7 µM) | 2 (≈ 1.72 µM) | 16 (≈ 13.7 µM)
COC(=O)c1cn(C2CC2)c2cc(Cl)c(NCCNC(=O)OC(C)(C)C)cc2c1=O | > 64 | > 64 | > 64 | > 64 | > 64 | > 64 | > 64 | > 64 | > 64 | > 64 | > 64 | > 64 | > 64 | > 64
COC(=O)c1cn(C2CC2)c2cc(NCCNC(=O)OC(C)(C)C)c(F)cc2c1=O | > 64 | > 64 | > 64 | > 64 | 8 (≈ 19.1 µM) | > 64 | > 64 | > 64 | > 64 | > 64 | > 64 | > 64 | > 64 | > 64
CC(C)(C)OC(=O)NCCNc1cc2c(=O)c(C(=O)NCCO)cn(C3CC3)c2cc1Cl | > 64 | > 64 | > 64 | > 64 | 32 (≈ 68.8 µM) | > 64 | > 64 | 64 (≈ 138 µM) | 16 (≈ 34.4 µM) | > 64 | > 64 | > 64 | > 64 | > 64
CC(C)(C)OC(=O)NCCNc1cc2c(cc1F)c(=O)c(C(=O)NCCO)cn2C1CC1 | > 64 | > 64 | > 64 | > 64 | 16 (≈ 35.7 µM) | > 64 | > 64 | 16 (≈ 35.7 µM) | 16 (≈ 35.7 µM) | > 64 | > 64 | 64 (≈ 143 µM) | > 64 | > 64
NCCNc1cc2c(=O)c(C(=O)NCCO)cn(C3CC3)c2cc1Cl | > 64 | > 64 | > 64 | > 64 | 64 (≈ 175 µM) | > 64 | > 64 | > 64 | 64 (≈ 175 µM) | > 64 | > 64 | > 64 | > 64 | > 64
NCCNc1cc2c(cc1F)c(=O)c(C(=O)NCCO)cn2C1CC1 | > 64 | > 64 | > 64 | > 64 | > 64 | > 64 | > 64 | > 64 | > 64 | > 64 | > 64 | > 64 | > 64 | > 64
CC[C@H]1OC(=O)[C@H](C)[C@@H](O[C@H]2C[C@@](C)(OC)[C@@H](OC(=O)CCNCCNc3cc4c(=O)c(C(=O)NCCO)cn(C5CC5)c4cc3Cl)[C@H](C)O2)[C@H](C)[C@@H](O[C@@H]2O[C@H](C)C[C@H](N(C)C)[C@H]2O)[C@](C)(O)C[C@@H](C)CN(C)[C@H](C)[C@@H](O)[C@]1(C)O | > 64 | > 64 | 16 (≈ 13.7 µM) | > 64 | 0.5 (≈ 0.428 µM) | 32 (≈ 27.4 µM) | 4 (≈ 3.43 µM) | ≤ 0.125 | ≤ 0.125 | 32 (≈ 27.4 µM) | 1 (≈ 0.856 µM) | 4 (≈ 3.43 µM) | 2 (≈ 1.71 µM) | 4 (≈ 3.43 µM)
CC[C@H]1OC(=O)[C@H](C)[C@@H](O[C@H]2C[C@@](C)(OC)[C@@H](OC(=O)CCNCCNc3cc4c(cc3F)c(=O)c(C(=O)NCCO)cn4C3CC3)[C@H](C)O2)[C@H](C)[C@@H](O[C@@H]2O[C@H](C)C[C@H](N(C)C)[C@H]2O)[C@](C)(O)C[C@@H](C)CN(C)[C@H](C)[C@@H](O)[C@]1(C)O | > 64 | > 64 | 32 (≈ 27.8 µM) | > 64 | 0.5 (≈ 0.434 µM) | 64 (≈ 55.6 µM) | 4 (≈ 3.47 µM) | ≤ 0.125 | ≤ 0.125 | > 64 | 4 (≈ 3.47 µM) | 4 (≈ 3.47 µM) | 4 (≈ 3.47 µM) | 16 (≈ 13.9 µM)
CC[C@H]1OC(=O)[C@H](C)[C@@H](O[C@H]2C[C@@](C)(OC)[C@@H](OC(=O)CCN(C)CCNc3cc4c(=O)c(C(=O)NCCO)cn(C5CC5)c4cc3Cl)[C@H](C)O2)[C@H](C)[C@@H](O[C@@H]2O[C@H](C)C[C@H](N(C)C)[C@H]2O)[C@](C)(O)C[C@@H](C)CN(C)[C@H](C)[C@@H](O)[C@]1(C)O | 32 (≈ 27.1 µM) | > 64 | 32 (≈ 27.1 µM) | > 64 | 1 (≈ 0.846 µM) | 4 (≈ 3.38 µM) | 4 (≈ 3.38 µM) | ≤ 0.125 | ≤ 0.125 | > 64 | 2 (≈ 1.69 µM) | 2 (≈ 1.69 µM) | 0.5 (≈ 0.423 µM) | 2 (≈ 1.69 µM)
CC[C@H]1OC(=O)[C@H](C)[C@@H](O[C@H]2C[C@@](C)(OC)[C@@H](OC(=O)CCNCCNc3ccc4c(c3)c(=O)c(C(=O)NCCO)cn4C3CC3)[C@H](C)O2)[C@H](C)[C@@H](O[C@@H]2O[C@H](C)C[C@H](N(C)C)[C@H]2O)[C@](C)(O)C[C@@H](C)CN(C)[C@H](C)[C@@H](O)[C@]1(C)O | > 64 | > 64 | > 64 | > 64 | 0.5 (≈ 0.441 µM) | 32 (≈ 28.2 µM) | 8 (≈ 7.06 µM) | 0.25 (≈ 0.221 µM) | ≤ 0.125 | > 64 | 4 (≈ 3.53 µM) | 4 (≈ 3.53 µM) | 4 (≈ 3.53 µM) | 16 (≈ 14.1 µM)
CC[C@H]1OC(=O)[C@H](C)[C@@H](O[C@H]2C[C@@](C)(OC)[C@@H](OC(=O)CCN(C)CCNc3ccc4c(c3)c(=O)c(C(=O)NCCO)cn4C3CC3)[C@H](C)O2)[C@H](C)[C@@H](O[C@@H]2O[C@H](C)C[C@H](N(C)C)[C@H]2O)[C@](C)(O)C[C@@H](C)CN(C)[C@H](C)[C@@H](O)[C@]1(C)O | 64 (≈ 55.8 µM) | > 64 | > 64 | > 64 | 1 (≈ 0.871 µM) | 4 (≈ 3.49 µM) | 4 (≈ 3.49 µM) | 0.25 (≈ 0.218 µM) | ≤ 0.125 | > 64 | 4 (≈ 3.49 µM) | 2 (≈ 1.74 µM) | 1 (≈ 0.871 µM) | 4 (≈ 3.49 µM)
